Source: PMC3079198 (Journal of the American Chemical Society, 2011)

Assays:
[1] = system: H460 cells with wild type p53; assay: Caspase-Glo 3/7 assay in H460 cells; assay type: cell-based, human; conditions: 20 μM, 24 h
Summary of the method: (§1)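 Human lung cancer cells, H460 (wild-type p53) and H1299 (p53 deleted), were exposed for 24 h to test compound at 20 μM. Controls were DMSO, a negative-control compound (20 μM) and a known MDM2 inhibitor as positive control (20 μM). Caspase 3/7 activity was then measured with the Caspase-Glo 3/7 assay kit.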

[2] = system: H1299 cells with deleted p53; assay: Caspase-Glo 3/7 assay in H1299 cells; assay type: cell-based, human; conditions: 20 μM, 24 h
Summary of the method: as §1

CC(C)(C)C[C@H]1N[C@@H](C(=O)NCCN2CCOCC2)[C@H](c2cccc(Cl)c2F)[C@@]12C(=O)Nc1cc(Cl)ccc12 [MI-63]
induction of caspase 3/7 activity [1]: ~5 fold
effect on caspase 3/7 activity [2]: no effect
